Laboratory results as given in ChEMBL document CHEMBL1765017, “Homoisoflavonoids: natural scaffolds with potent and selective monoamine oxidase-B inhibition properties” (J Med Chem, 2011).

How the values were obtained:
[1] = biological target: T1, Amine oxidase [flavin-containing] B (Homo sapiens, UniProt P27338); test: biochemical; assay type: cell-based, BTI-TN-5B1-4
T1 sequence (P27338 whole entry): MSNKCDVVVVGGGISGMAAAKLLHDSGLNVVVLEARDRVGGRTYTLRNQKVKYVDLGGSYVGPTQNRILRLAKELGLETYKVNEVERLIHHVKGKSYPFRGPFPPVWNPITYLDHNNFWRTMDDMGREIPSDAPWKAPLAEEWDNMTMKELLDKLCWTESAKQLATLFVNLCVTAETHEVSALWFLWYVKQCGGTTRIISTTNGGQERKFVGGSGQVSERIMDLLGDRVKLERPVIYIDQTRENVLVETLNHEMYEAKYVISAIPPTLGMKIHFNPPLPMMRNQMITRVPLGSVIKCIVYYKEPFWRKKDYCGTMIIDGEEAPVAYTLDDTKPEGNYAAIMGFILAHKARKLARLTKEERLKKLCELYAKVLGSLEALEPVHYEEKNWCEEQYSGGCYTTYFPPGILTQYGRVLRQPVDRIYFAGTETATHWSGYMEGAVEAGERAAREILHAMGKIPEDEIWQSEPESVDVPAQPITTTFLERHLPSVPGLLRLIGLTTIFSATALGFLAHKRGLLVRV

[2] = biological target: T2, Amine oxidase [flavin-containing] A (Homo sapiens, UniProt P21397); test: Inhibition of human recombinant MAO-A expressed in baculovirus infected BTI-TN-5B1-4 insect sells assessed as hydrogen peroxide production at 100 uM by fluorimetric method; conditions: for inhibition at 100 µM: BTI-TN-5B1-4, human; for inhibition (INH): human, bti-tn-5b1-4, 100 µM
T2 sequence (P21397 whole entry): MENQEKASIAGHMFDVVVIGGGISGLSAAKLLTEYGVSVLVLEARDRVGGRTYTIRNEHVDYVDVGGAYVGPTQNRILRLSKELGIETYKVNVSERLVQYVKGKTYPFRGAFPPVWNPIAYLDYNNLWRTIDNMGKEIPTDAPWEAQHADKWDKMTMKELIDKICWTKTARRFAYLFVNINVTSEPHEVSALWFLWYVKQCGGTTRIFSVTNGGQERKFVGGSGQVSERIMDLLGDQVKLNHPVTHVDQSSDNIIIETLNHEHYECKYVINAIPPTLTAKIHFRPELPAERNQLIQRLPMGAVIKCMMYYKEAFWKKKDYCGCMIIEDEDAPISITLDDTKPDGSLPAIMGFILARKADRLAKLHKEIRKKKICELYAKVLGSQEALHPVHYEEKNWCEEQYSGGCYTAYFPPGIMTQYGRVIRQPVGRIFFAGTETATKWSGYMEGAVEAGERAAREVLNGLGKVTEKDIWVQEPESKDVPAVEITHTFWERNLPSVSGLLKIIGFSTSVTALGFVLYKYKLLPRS
Procedure, shortened: (§1)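 Microsomal human MAO-A or MAO-B from BTI-TN-5B1-4 insect cells infected with recombinant baculovirus carrying the isoform cDNA. p-Tyramine was the substrate for both isoforms. H2O2 production was detected fluorimetrically with the Amplex Red reagent. Compounds were checked for direct reaction with Amplex Red. Highest concentrations tested were 100 μM, or 1 mM for some compounds.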

[3] = biological target: T1, Amine oxidase [flavin-containing] B; test: Inhibition of human recombinant MAO-B expressed in baculovirus infected BTI-TN-5B1-4 insect sells assessed as hydrogen peroxide production at 1 mM by fluorimetric method; conditions: bti-tn-5b1-4, 1000 µM
Procedure, shortened: as §1

[4] = biological target: T2, Amine oxidase [flavin-containing] A; test: Inhibition of human recombinant MAO-A expressed in baculovirus infected BTI-TN-5B1-4 insect sells assessed as hydrogen peroxide production at 500 uM measured after repeated washing by fluorimetric method; conditions: BTI-TN-5B1-4, human
Procedure, shortened: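 Microsomal hMAO-A from insect cells infected with recombinant baculovirus. After exposure to inhibitor, the enzyme was washed repeatedly by centrifugation-ultrafiltration. Remaining activity was then read by Amplex Red fluorescence as H2O2 formed from p-tyramine. Percent inhibition is compared with before washing by ANOVA/Dunnett's. Mean ± SEM, n = 5.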

[5] = biological target: T2, Amine oxidase [flavin-containing] A; test: Inhibition of human recombinant MAO-A expressed in baculovirus infected BTI-TN-5B1-4 insect sells assessed as hydrogen peroxide production at 500 uM by fluorimetric method; conditions: BTI-TN-5B1-4, human
Procedure, shortened: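 Microsomal hMAO-A from insect cells (BTI-TN-5B1-4) infected with recombinant baculovirus carrying the hMAO-A cDNA. Fluorimetric Amplex Red assay measures H2O2 formed from p-tyramine, the substrate. Percent inhibition is expressed against control activity, given as pmol p-tyramine oxidised per min. Mean ± SEM of five experiments.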

[6] = biological target: T1, Amine oxidase [flavin-containing] B; test: Inhibition of human recombinant MAO-B expressed in baculovirus infected BTI-TN-5B1-4 insect sells assessed as hydrogen peroxide production at 100 uM by fluorimetric method; conditions: for inhibition (INH): human, bti-tn-5b1-4, 100 µM; for inhibition at 100 µM: BTI-TN-5B1-4, human
Procedure, shortened: as §1

[7] = biological target: T2, Amine oxidase [flavin-containing] A; test: Inhibition of human recombinant MAO-A expressed in baculovirus infected BTI-TN-5B1-4 insect sells assessed as hydrogen peroxide production by fluorimetric method
[8] = species on record: Homo sapiens; test: Selectivity index, ratio of IC50 for human MAO-A to IC50 for human MAO-B
Procedure, shortened: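 SI = IC50(hMAO-A)/IC50(hMAO-B). IC50s come from the Amplex Red fluorimetric assay of H2O2 from p-tyramine using baculovirus-expressed human isoforms, mean ± SEM of five experiments.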

[9] = biological target: T2, Amine oxidase [flavin-containing] A; test: Inhibition of human recombinant MAO-A expressed in baculovirus infected BTI-TN-5B1-4 insect sells assessed as hydrogen peroxide production at 50 uM by fluorimetric method; conditions: BTI-TN-5B1-4, human
[10] = biological target: T1, Amine oxidase [flavin-containing] B; test: Inhibition of human recombinant MAO-B expressed in baculovirus infected BTI-TN-5B1-4 insect sells assessed as hydrogen peroxide production at 10 nM measured after repeated washing by fluorimetric method; conditions: BTI-TN-5B1-4, human
[11] = biological target: T2, Amine oxidase [flavin-containing] A; test: Inhibition of human recombinant MAO-A expressed in baculovirus infected BTI-TN-5B1-4 insect sells assessed as hydrogen peroxide production at 50 uM measured after repeated washing by fluorimetric method; conditions: BTI-TN-5B1-4, human
[12] = biological target: T1, Amine oxidase [flavin-containing] B; test: Inhibition of human recombinant MAO-B expressed in baculovirus infected BTI-TN-5B1-4 insect sells assessed as hydrogen peroxide production at 10 nM by fluorimetric method; conditions: BTI-TN-5B1-4, human

SMILES | IC50 [1] [nM] | inhibition (INH) [2] | further results
O=c1c(Cc2ccc(Cl)cc2)coc2cc(Cl)cc(Cl)c12 | 439 |  | inhibition at 100 µM [2]: 40%
O=C1c2ccccc2OCC1Cc1ccccc1 (stereo unspecified) | 58500 | Not Active | 
O=C(NCCN1CCOCC1)c1ccc(Cl)cc1 [MOCLOBEMIDE] |  |  | inhibition (INH) [3]: Not Active; inhibition at 500 µM [4]: 11.4%; inhibition at 500 µM [5]: 86%
O=c1c(Cc2ccccc2)coc2ccccc12 |  | Not Active | inhibition (INH) [6]: Not Active
COc1ccc(/C=C2\COc3cc(OC)cc(OC)c3C2=O)cc1 | 1570 | Not Active | 
O=c1c(Cc2ccc(Cl)cc2)coc2ccccc12 |  | Not Active | inhibition (INH) [6]: Not Active
O=C1/C(=C/c2ccc(O)cc2)COc2cc(O)cc(O)c21 | 8.61 |  | IC50 [7]: 11.5 µM; inhibition at 50 µM [9]: 68.3%; inhibition at 0.01 µM [10]: 36.2%; Ratio IC50 [8]: 1330; inhibition at 50 µM [11]: 61.8%; inhibition at 0.01 µM [12]: 48.7%
COc1ccc(Cc2coc3ccccc3c2=O)cc1 | 21600 | Not Active | 
O=C1c2cc(Cl)ccc2OCC1Cc1ccc(Cl)cc1 (stereo unspecified) | 3070 | Not Active | 
O=C1c2ccccc2OCC1Cc1ccc(Cl)cc1 (stereo unspecified) | 7370 | Not Active | 
COc1ccc(/C=C2\COc3ccccc3C2=O)cc1 | 58.9 | Not Active | 
O=C1c2c(Cl)cc(Cl)cc2OCC1Cc1ccc(Cl)cc1 (stereo unspecified) | 4590 | Not Active | 
O=c1c(Cc2ccc(Cl)cc2)coc2ccc(Cl)cc12 |  | Not Active | inhibition at 100 µM [6]: 40%
O=C1/C(=C/c2ccc(O)cc2)COc2ccccc21 | 55.4 | Not Active | 
O=c1c(Cc2ccc(O)cc2)coc2ccccc12 |  | Not Active | inhibition at 100 µM [6]: 40%
COc1ccc(Cc2coc3cc(OC)cc(OC)c3c2=O)cc1 |  | Not Active | inhibition at 100 µM [6]: 40%

The next lines start with results.

IC50 [1] [nM] | inhibition (INH) [2] | SMILES | further results
 | Not Active | O=C(O)c1cc(/C=C2\COc3ccccc3C2=O)ccc1O | inhibition (INH) [6]: Not Active
1060 |  | CC(=O)Nc1ccc(/C=C2\COc3ccccc3C2=O)cc1 | IC50 [7]: 2.1 µM; Ratio IC50 [8]: 2
331 | Not Active | O=C1/C(=C/c2ccccc2)COc2ccc(Cl)cc21 | 
1330 |  | COc1ccc(/C=C2\COc3ccccc3C2=O)c(O)c1 | inhibition at 100 µM [2]: 40%
1310 | Not Active | COc1ccc(/C=C2\COc3ccccc3C2=O)c(OC)c1OC | 
484 |  | Nc1cc(/C=C2\COc3ccccc3C2=O)ccc1O | IC50 [7]: 1.44 µM; Ratio IC50 [8]: 3
31.8 | Not Active | O=C1/C(=C/c2ccc(Cl)cc2)COc2ccc(Cl)cc21 | 
491 | Not Active | O=C1/C(=C/c2ccc(O)c([N+](=O)[O-])c2)COc2ccccc21 | 
248 | Not Active | COc1ccc(/C=C2\COc3ccccc3C2=O)c(OC)c1 | 
20700 | Not Active | COc1cc(/C=C2\COc3ccccc3C2=O)cc(OC)c1OC | 
1920 | Not Active | COc1cccc(/C=C2\COc3ccccc3C2=O)c1OC | 
480 | Not Active | O=C1/C(=C/c2ccccc2)COc2ccccc21 | 
13 | Not Active | O=C1/C(=C/c2ccc(Cl)cc2)COc2cc(Cl)cc(Cl)c21 | 
879 | Not Active | Nc1ccc(/C=C2\COc3ccccc3C2=O)cc1 | 
8.51 | Not Active | CN(C)c1ccc(/C=C2\COc3ccccc3C2=O)cc1 | 
477 | Not Active | COc1ccc(/C=C2\COc3ccccc3C2=O)cc1O | 
154 | Not Active | O=C1/C(=C/c2ccc(Cl)cc2)COc2ccccc21 | 
 | Not Active | O=C1c2ccccc2OCC1Cc1ccc(O)cc1 (stereo unspecified) | inhibition at 100 µM [6]: 40%
104 |  | COc1cc(/C=C2\COc3ccccc3C2=O)ccc1O | inhibition at 100 µM [2]: 40%
141 |  | O=C1/C(=C/c2ccc(O)c(O)c2)COc2ccccc21 | IC50 [7]: 4.74 µM; Ratio IC50 [8]: 34
